Among the data in ChEMBL document CHEMBL3244114, “Synthesis of 11 beta,13 beta- and 13 beta,16 beta-propano steroids: probes of hormonal activity” (J Med Chem, 1979) are Activity and solubility values, retold here.

Activity calls are given as the source filed them. No cut-off for these calls is given here.

The subject of data set [1] is Oryctolagus cuniculus. As to the kind of experiment: Antiprogestational activity in estradiol benzoate-primed rabbit at 10 to 15 mg, sc administered qd for 5 days by anti-Clauberg assay in presence of progesterone. The format is functional, organism-based. In a few lines:
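Immature rabbits (six) were primed with estradiol benzoate for 6 days. Each compound (10–15 mg) was then given with progesterone (0.8 mg) in sesame oil, subcutaneously, once daily for 5 days. The read-out was uterine stimulation. NICHD ran the assay.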

For data set [2], the target named is T1, Progesterone receptor (Oryctolagus cuniculus) (UniProt P06186).
T1 sequence (whole entry): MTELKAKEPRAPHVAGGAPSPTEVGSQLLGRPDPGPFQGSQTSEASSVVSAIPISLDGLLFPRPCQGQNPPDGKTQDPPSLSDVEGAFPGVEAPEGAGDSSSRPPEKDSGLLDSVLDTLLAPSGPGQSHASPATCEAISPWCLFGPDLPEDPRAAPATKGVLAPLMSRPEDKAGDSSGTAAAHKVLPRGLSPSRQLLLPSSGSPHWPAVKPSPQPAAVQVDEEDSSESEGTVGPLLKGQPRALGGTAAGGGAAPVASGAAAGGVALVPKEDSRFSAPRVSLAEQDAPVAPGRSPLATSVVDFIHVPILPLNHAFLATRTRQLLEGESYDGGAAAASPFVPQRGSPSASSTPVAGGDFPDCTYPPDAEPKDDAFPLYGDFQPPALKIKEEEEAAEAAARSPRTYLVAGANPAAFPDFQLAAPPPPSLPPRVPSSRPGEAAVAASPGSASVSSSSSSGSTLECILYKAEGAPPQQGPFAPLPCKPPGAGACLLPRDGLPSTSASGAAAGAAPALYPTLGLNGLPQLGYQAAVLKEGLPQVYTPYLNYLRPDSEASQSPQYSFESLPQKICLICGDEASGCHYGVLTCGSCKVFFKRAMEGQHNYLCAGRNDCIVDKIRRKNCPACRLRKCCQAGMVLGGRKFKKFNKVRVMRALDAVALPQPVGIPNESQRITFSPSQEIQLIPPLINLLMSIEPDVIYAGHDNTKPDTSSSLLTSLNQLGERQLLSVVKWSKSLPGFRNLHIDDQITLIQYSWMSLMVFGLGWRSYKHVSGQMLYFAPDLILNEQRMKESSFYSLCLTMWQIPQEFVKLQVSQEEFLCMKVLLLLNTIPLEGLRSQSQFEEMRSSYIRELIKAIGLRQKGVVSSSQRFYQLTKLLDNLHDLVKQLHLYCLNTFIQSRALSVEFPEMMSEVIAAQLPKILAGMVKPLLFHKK
Nature of the data set: Binding affinity to progesterone receptor in rabbit uterine cytosol relative to progesterone. The settings on record: Uterus.

The species entered for data set [3] is Oryctolagus cuniculus. Nature of the data set: Progestational activity in immature rabbit assessed as uterine stimulation by Clauberg assay. The format is functional.
A short description of data set [4]: Solubility of the compound in carbon tetrachloride. The data set is classed as physicochemical.

`C#C[C@]1(O)CC[C@H]2[C@@H]3CCC4=CC(=O)CC[C@@H]4[C@H]3CC[C@@]21CCCOC(=O)CBr`: the outcome with Oryctolagus cuniculus [1] was inactive. The Activity in data set [2] was found to be 2%.

For the molecule `C#C[C@]1(O)[C@H]2CCC[C@@]13CC[C@H]1[C@@H](CCC4=CC(=O)CC[C@@H]41)[C@@H]3C2` (racemic), in the data set on Oryctolagus cuniculus [1], the outcome was inactive. The molecule also registered an Activity in data set [2] of 1%.

For the molecule `C#C[C@]1(O)CC[C@H]2[C@@H]3CCC4=CC(=O)CC[C@@H]4[C@H]3CC[C@@]21CCC=O`, the outcome in the data set with Oryctolagus cuniculus [1] was inactive. Besides, the Activity in the data set listed under Oryctolagus cuniculus [3] was 5%; in data set [2] it was 21%.

In turn, `C#C[C@]1(O)CC[C@H]2[C@@H]3CCC4=CC(=O)CC[C@@H]4[C@H]3[C@H]3CCC[C@]21C3` (racemic) had an Activity in data set [2] of 136%.

For the molecule `COc1ccc2c(c1)CCC1=C2[C@@H]2C[C@]3(CCC2O)[C@@H](OC(C)=O)CC[C@@H]13` (stereo partly drawn), the solubility result in data set [4] is “Insoluble”.

Turning to `C#C[C@]1(O)CC[C@H]2[C@@H]3CCC4=CC(=O)CC[C@@H]4[C@H]3[C@@H](C)C[C@@]21CC` (racemic), in data set [2], the Activity is 151%.

With `C#C[C@]1(O)CC[C@H]2[C@@H]3CCC4=CC(=O)CC[C@@H]4[C@H]3CC[C@@]21CCCOC(C)=O`, the result in the data set with Oryctolagus cuniculus [1] was inactive.

As to `C#C[C@]1(O)CC[C@H]2[C@@H]3CCC4=CC(=O)CC[C@@H]4[C@H]3CC[C@@]21CCCO`, in the data set with Oryctolagus cuniculus [1], the result was inactive. In data set [2], this molecule came in with an Activity of 2%.

As for `C#CC1(O)CC[C@H]2[C@@H]3CCC4=CC(=O)CC[C@@H]4[C@H]3CC[C@@]21CC` (mixture of isomers), the Activity in data set [2] stood at 206%.

`C#C[C@]1(O)CC[C@H]2[C@@H]3CCC4=CC(=O)CC[C@@H]4[C@H]3[C@@H](C)C[C@@]21C` yielded an Activity in data set [2] of 390%.

In data set [2], `C#C[C@]1(O)CC[C@H]2[C@@H]3CCC4=CC(=O)CC[C@@H]4[C@H]3CC[C@@]21C` registered an Activity of 126%.

Consider `C#C[C@]1(O)CC[C@H]2[C@@H]3CCC4=CC(=O)CC[C@@H]4[C@H]3CC[C@@]21CCCCl`, for which the outcome in the data set with Oryctolagus cuniculus [1] was inactive. In addition, the Activity in data set [2] turned out to be 1%.
